Results taken from ChEMBL document CHEMBL2029200, “Discovery of a novel melanin concentrating hormone receptor 1 (MCHR1) antagonist with reduced hERG inhibition” (Bioorg Med Chem Lett, 2012).
The source made the active and inactive calls. No cut-off for these calls is given here.

Experiments:
[1] = target: T1, Melanin-concentrating hormone receptor 1 (Homo sapiens, UniProt Q99705); test: Displacement of [125I]-MCH from MCHR1 after 2 hrs by scintillation counting
In short: (§1)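 Competition binding on MCHR1 membrane preparation with 125I-MCH tracer. Compound diluted in 50 mM Tris pH 7.4, 10 mM MgCl2, 2.5 mM EDTA, 0.2% BSA. Incubation 2 h at 37 °C with shaking. Bound and free ligand separated by vacuum filtration through BSA-pretreated filter plates. Filters washed 4 times in Hepes/NaCl/BSA buffer, then counted by scintillation.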

[2] = target: T2, Voltage-gated inwardly rectifying potassium channel KCNH2 (Homo sapiens, UniProt Q12809); test: Inhibition of human Erg expressed in HEK293 cells assessed as rubidium efflux after 4 hrs by atomic absorbance spectrometric analysis
T2 sequence (Q12809 whole entry): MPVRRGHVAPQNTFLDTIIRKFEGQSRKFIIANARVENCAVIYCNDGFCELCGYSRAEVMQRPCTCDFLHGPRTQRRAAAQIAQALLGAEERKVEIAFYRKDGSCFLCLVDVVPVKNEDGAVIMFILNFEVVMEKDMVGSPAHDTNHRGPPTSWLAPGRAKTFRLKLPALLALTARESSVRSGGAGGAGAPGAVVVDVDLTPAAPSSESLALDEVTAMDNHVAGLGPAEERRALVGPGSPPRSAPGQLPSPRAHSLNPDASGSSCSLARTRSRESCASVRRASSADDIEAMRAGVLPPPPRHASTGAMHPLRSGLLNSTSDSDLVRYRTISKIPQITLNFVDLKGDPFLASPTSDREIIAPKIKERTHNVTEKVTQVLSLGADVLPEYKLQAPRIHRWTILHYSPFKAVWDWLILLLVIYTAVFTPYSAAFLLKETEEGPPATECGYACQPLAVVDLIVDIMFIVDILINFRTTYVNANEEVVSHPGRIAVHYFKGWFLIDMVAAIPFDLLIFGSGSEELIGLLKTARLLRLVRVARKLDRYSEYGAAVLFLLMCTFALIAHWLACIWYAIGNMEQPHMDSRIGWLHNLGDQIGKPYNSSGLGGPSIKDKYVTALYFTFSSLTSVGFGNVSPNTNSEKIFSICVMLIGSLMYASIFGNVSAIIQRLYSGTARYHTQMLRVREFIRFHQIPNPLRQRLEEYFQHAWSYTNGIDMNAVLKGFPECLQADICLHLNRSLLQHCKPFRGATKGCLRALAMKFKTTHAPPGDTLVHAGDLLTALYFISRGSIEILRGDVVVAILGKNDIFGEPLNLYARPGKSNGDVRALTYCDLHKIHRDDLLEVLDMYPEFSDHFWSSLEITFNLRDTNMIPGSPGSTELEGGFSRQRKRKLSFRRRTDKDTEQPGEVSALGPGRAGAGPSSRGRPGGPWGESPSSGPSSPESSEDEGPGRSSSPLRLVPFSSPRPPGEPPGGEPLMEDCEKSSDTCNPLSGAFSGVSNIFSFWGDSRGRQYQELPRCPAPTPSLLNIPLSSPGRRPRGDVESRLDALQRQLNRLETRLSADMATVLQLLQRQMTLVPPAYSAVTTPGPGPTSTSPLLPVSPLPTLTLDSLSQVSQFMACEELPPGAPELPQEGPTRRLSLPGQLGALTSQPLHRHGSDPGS

Mus musculus [3] = test: Antiobesity activity in high fat diet-fed C57BL/6 mouse expressing wild type MCHR1 gene assessed as reduction in body weight at 100 mg/kg, po daily measured for 34 weeks relative to control; format: functional; design: scale not given: the % may be the effect or the level left
In short: (§2)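 Wild-type and MCHR1-knockout female C57BL/6 mice given compound mixed into a 60% kCal fat high-fat diet. Body weight gain at study end compared with vehicle.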

Mus musculus [4] = test: Antiobesity activity in high fat diet-fed C57BL/6 mouse assessed as reduction in body weight at 3 mg/kg, po daily measured up to day 137 relative to control; format: functional, organism-based; design: dose 3 mg/kg
Mus musculus [5] = test: Antiobesity activity in high fat diet-fed C57BL/6 mouse assessed as reduction in body weight at 10 mg/kg, po daily measured up to day 137 relative to control; format: functional, organism-based; design: dose 10 mg/kg
In short: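 Male/female unspecified C57BL/6 mice weaned at 4–5 weeks and kept on high-fat diet for over 24 weeks before dosing. Body weight followed for 137 days against vehicle.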

Mus musculus [6] = test: Antiobesity activity in high fat diet-fed C57BL/6 mouse assessed as reduction in food intake at 3 to 10 mg/kg, po daily measured up to day 137 relative to control; format: functional, organism-based
Mus musculus [7] = test: Antiobesity activity in high fat diet-fed MCHR1-knockout C57BL/6 mouse assessed as reduction in body weight at 100 mg/kg, po daily measured for 34 weeks relative to control; format: functional, organism-based; design: dose 100 mg/kg; in short: as §2
[8] = target: T2, Voltage-gated inwardly rectifying potassium channel KCNH2; test: Binding affinity to human Erg
[9] = target: T1, Melanin-concentrating hormone receptor 1; test: Binding affinity to human MCHR1; in short: as §1
[10] = target: T1, Melanin-concentrating hormone receptor 1; test: Antagonist activity at human MCHR1 assessed inhibition of MCH-mediated intracellular Ca2+ calcium mobilization by aequorin assay; format: functional, cell-based
In short: (§3)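 MCH-evoked intracellular Ca2+ mobilization read by aequorin luminescence in cells. Antagonism measured as blockade of the MCH response.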

[11] = target: Melanin-concentrating hormone receptor 1 (Mus musculus, UniProt Q8JZL2); test: Antagonist activity at mouse MCHR1 assessed inhibition of MCH-mediated intracellular Ca2+ calcium mobilization; format: functional, cell-based; in short: as §3
[12] = target: Melanin-concentrating hormone receptor 1 (Rattus norvegicus, UniProt P97639); test: Antagonist activity at rat MCHR1 assessed inhibition of MCH-mediated intracellular Ca2+ calcium mobilization; format: functional, cell-based; in short: as §3
[13] = target: Melanin-concentrating hormone receptor 1 (Macaca mulatta, UniProt Q8MJ89); test: Antagonist activity at rhesus monkey MCHR1 assessed inhibition of MCH-mediated intracellular Ca2+ calcium mobilization; format: functional, cell-based; in short: as §3
Sequence of Melanin-concentrating hormone receptor 1 (Macaca mulatta, UniProt Q8MJ89) (Q8MJ89 whole entry): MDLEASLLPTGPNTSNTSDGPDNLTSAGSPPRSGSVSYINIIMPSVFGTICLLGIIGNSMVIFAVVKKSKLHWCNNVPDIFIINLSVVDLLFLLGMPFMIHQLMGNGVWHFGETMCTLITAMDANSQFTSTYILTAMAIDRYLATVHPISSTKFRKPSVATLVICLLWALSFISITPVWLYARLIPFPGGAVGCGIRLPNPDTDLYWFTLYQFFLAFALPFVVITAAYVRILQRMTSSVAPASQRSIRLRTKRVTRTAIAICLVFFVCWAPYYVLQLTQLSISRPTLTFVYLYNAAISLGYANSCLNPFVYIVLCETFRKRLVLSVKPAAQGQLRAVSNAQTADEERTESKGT

[14] = target: Melanin-concentrating hormone receptor 2 (Homo sapiens, UniProt Q969V1); test: Antagonist activity at human MCHR2 assessed inhibition of MCH-mediated intracellular Ca2+ calcium mobilization; format: functional, cell-based; in short: as §3
[15] = target: 5-hydroxytryptamine receptor 1A (Homo sapiens, UniProt P08908); test: Binding affinity to serotonin 5HT1A receptor
[16] = target: 5-hydroxytryptamine receptor 2A (Homo sapiens, UniProt P28223); test: Binding affinity to serotonin 5HT2A receptor
Sequence of 5-hydroxytryptamine receptor 2A (P28223 whole entry): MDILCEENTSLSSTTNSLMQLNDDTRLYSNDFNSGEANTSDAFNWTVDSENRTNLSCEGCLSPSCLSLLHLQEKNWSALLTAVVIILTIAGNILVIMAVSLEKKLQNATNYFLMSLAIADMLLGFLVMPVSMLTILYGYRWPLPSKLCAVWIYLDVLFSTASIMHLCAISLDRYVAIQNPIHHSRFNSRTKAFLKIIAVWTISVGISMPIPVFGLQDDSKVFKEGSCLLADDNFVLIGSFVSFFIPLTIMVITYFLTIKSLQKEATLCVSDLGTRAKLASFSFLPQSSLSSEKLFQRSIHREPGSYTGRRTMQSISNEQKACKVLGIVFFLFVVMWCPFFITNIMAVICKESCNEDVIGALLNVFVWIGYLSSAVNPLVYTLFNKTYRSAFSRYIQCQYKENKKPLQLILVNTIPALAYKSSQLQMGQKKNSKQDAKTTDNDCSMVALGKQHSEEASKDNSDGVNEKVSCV

[17] = target: T3, 5-hydroxytryptamine receptor 2C (Homo sapiens, UniProt P28335); test: Binding affinity to serotonin 5HT2C receptor
T3 sequence (P28335 whole entry): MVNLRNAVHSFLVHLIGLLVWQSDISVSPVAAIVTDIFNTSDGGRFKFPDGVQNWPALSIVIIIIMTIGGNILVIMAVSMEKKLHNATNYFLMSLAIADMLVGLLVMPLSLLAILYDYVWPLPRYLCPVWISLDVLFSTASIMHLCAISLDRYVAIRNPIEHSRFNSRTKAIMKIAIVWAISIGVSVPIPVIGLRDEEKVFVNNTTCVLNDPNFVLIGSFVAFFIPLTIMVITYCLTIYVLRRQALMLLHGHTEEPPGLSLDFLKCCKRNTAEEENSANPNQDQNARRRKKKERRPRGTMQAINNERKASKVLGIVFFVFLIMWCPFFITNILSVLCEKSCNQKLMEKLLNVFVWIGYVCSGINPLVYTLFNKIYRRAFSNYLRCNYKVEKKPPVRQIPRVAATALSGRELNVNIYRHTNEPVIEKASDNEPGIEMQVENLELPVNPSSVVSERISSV

[18] = target: T3, 5-hydroxytryptamine receptor 2C; test: Antagonist activity at serotonin 5HT2C receptor assessed as blockage of intracellular calcium mobilization; format: functional, cell-based
D(1A) dopamine receptor = D(1A) dopamine receptor (Homo sapiens, UniProt P21728); test: Binding affinity to dopamine D1 receptor
Sequence of D(1A) dopamine receptor (P21728 whole entry): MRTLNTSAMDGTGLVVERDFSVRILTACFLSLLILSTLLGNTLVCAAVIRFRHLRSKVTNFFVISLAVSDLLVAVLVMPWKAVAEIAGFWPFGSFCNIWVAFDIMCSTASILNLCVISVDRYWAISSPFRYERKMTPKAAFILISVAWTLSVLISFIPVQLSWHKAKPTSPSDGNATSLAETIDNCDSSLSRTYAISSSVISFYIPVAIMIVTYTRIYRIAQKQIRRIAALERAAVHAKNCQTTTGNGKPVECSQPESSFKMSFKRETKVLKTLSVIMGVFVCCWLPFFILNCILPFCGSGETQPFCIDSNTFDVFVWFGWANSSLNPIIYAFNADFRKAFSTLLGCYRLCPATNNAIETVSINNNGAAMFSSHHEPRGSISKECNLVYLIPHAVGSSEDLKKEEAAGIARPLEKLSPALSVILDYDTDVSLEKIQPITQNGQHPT

D(2) dopamine receptor = D(2) dopamine receptor (Homo sapiens, UniProt P14416); test: Binding affinity to dopamine D2 receptor
Sequence of D(2) dopamine receptor (P14416 whole entry): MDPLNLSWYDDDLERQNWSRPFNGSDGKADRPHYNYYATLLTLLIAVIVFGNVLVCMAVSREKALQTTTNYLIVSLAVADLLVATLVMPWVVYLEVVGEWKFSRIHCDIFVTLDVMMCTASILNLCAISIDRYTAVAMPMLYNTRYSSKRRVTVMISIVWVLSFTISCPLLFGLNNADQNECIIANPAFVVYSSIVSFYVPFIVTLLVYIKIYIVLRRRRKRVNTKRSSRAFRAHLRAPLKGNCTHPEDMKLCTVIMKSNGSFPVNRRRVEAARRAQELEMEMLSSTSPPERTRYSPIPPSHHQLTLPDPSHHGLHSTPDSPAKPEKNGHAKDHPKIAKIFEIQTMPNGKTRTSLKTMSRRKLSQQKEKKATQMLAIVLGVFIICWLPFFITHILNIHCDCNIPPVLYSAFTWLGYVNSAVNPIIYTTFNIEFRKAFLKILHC

[19] = target: Alpha-2A adrenergic receptor (Homo sapiens, UniProt P08913); test: Binding affinity to adrenergic alpha2A receptor
[20] = target: Alpha-2C adrenergic receptor (Homo sapiens, UniProt P18825); test: Binding affinity to adrenergic alpha2C receptor
Sequence of Alpha-2C adrenergic receptor (P18825 whole entry): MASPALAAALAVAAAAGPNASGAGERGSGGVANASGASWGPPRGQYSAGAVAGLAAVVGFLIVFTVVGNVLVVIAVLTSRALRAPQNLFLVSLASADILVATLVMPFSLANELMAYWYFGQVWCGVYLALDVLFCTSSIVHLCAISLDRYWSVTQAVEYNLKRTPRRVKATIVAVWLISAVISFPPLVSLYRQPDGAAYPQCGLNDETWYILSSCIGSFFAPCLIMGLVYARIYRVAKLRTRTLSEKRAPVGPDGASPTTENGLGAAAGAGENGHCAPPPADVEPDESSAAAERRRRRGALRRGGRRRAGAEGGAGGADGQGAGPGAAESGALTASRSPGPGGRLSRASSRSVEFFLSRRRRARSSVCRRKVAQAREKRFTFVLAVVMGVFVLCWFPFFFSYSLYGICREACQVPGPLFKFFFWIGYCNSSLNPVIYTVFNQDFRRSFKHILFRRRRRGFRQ

Mu-type opioid receptor = Mu-type opioid receptor (Homo sapiens, UniProt P35372); test: Binding affinity to opioid mu receptor
[21] = target: Muscarinic acetylcholine receptor M2 (Homo sapiens, UniProt P08172); test: Binding affinity to muscarinic M2 receptor
Sequence of Muscarinic acetylcholine receptor M2 (P08172 whole entry): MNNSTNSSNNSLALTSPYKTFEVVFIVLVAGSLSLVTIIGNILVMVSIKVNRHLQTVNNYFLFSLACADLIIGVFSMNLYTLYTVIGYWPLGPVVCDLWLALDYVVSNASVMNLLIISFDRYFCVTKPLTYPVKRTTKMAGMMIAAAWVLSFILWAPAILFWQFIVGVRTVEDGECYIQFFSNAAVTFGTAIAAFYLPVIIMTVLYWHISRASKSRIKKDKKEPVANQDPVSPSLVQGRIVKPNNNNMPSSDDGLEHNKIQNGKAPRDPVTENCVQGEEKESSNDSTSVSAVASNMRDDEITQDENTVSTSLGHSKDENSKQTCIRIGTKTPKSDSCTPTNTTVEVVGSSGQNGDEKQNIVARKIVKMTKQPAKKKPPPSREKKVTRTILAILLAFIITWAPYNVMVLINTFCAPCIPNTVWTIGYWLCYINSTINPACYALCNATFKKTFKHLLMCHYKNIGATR

[22] = target: Muscarinic acetylcholine receptor M3 (Homo sapiens, UniProt P20309); test: Binding affinity to muscarinic M3 receptor
Sequence of Muscarinic acetylcholine receptor M3 (P20309 whole entry): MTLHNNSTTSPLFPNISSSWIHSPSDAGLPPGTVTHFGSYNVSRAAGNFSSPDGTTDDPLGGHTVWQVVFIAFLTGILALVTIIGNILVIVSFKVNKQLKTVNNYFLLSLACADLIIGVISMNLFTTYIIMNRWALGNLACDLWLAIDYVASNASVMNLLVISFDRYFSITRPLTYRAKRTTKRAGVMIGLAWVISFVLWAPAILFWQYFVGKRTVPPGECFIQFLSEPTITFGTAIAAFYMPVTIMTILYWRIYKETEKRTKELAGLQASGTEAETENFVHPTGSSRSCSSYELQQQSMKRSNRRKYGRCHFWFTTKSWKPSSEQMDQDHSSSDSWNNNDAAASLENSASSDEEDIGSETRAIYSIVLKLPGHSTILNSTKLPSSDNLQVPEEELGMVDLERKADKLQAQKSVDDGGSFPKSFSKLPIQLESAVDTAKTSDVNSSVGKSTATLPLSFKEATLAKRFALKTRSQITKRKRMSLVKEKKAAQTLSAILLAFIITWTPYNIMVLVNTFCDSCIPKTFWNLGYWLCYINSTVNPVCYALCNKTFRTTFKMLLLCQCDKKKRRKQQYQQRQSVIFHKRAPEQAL

[23] = target: Sodium-dependent noradrenaline transporter (Homo sapiens, UniProt P23975); test: Binding affinity to norepinephrine transporter
[24] = target: Sodium-dependent serotonin transporter (Homo sapiens, UniProt P31645); test: Binding affinity to serotonin transporter
[25] = Clearance in mouse at 0.5 mg/kg, iv; format: ADME, organism-based; design: dose 0.5 mg/kg, route intravenous; details: in vivo
In short: (§4)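 Pharmacokinetics determined after IV dosing at 0.5 mg/kg and oral dosing at 3 mg/kg.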

[26] = Volume of distribution at steady state in mouse at 0.5 mg/kg, iv; format: ADME, organism-based; design: dose 0.5 mg/kg, route intravenous; details: in vivo, read-out: Vdss; in short: as §4
[27] = Clearance in rat at 0.5 mg/kg, iv; format: ADME, organism-based; design: dose 0.5 mg/kg, route intravenous; details: in vivo; in short: as §4
[28] = Volume of distribution at steady state in rat at 0.5 mg/kg, iv; format: ADME, organism-based; design: dose 0.5 mg/kg, route intravenous; details: in vivo, read-out: Vdss; in short: as §4
[29] = Clearance in beagle dog at 0.5 mg/kg, iv; format: ADME, organism-based, Canis lupus familiaris; design: dose 0.5 mg/kg, route intravenous; details: in vivo; in short: as §4
[30] = Volume of distribution at steady state in beagle dog at 0.5 mg/kg, iv; format: ADME, organism-based, Canis lupus familiaris; design: dose 0.5 mg/kg, route intravenous; details: in vivo, read-out: Vdss; in short: as §4
[31] = Clearance in cynomolgus monkey at 0.5 mg/kg, iv; format: ADME, organism-based, Macaca fascicularis; design: dose 0.5 mg/kg, route intravenous; details: in vivo; in short: as §4
[32] = Volume of distribution at steady state in cynomolgus monkey at 0.5 mg/kg, iv; format: ADME, organism-based, Macaca fascicularis; design: dose 0.5 mg/kg, route intravenous; details: in vivo, read-out: Vdss; in short: as §4
[33] = Mean residence time in mouse at 3 mg/kg, po; format: ADME, organism-based; design: dose 3 mg/kg, route oral; details: in vivo; in short: as §4
[34] = Mean residence time in rat at 3 mg/kg, po; format: ADME, organism-based; design: dose 3 mg/kg, route oral; details: in vivo; in short: as §4
[35] = Mean residence time in beagle dog at 3 mg/kg, po; format: ADME, organism-based, Canis lupus familiaris; design: dose 3 mg/kg, route oral; details: in vivo; in short: as §4
[36] = Mean residence time in cynomolgus monkey at 3 mg/kg, po; format: ADME, organism-based, Macaca fascicularis; design: dose 3 mg/kg, route oral; details: in vivo; in short: as §4
[37] = Oral bioavailability in mouse at 3 mg/kg; format: ADME, organism-based; details: in vivo; in short: as §4
[38] = Oral bioavailability in rat at 3 mg/kg; format: ADME, organism-based; details: in vivo; in short: as §4
[39] = Oral bioavailability in beagle dog at 3 mg/kg; format: ADME, organism-based, Canis lupus familiaris; details: in vivo; in short: as §4
[40] = Oral bioavailability in cynomolgus monkey at 3 mg/kg; format: ADME, organism-based, Macaca fascicularis; details: in vivo; in short: as §4
[41] = Ratio of drug uptake in blood to plasma of rat at 10 mg/kg, po; format: ADME, organism-based; design: dose 10 mg/kg, route oral; details: blood and plasma
In short: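 Single 10 mg/kg oral dose. Drug concentration in whole blood was divided by the plasma concentration to give the [blood]/[plasma] ratio. Brain/plasma and CSF/plasma ratios were obtained after the same dose.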

[42] = Ratio of drug uptake in brain to plasma of rat at 10 mg/kg, po; format: ADME, organism-based; design: dose 10 mg/kg, route oral; details: brain and plasma, read-out: BPR
[43] = Ratio of drug uptake in CSF to plasma of rat at 10 mg/kg, po; format: ADME, organism-based; design: dose 10 mg/kg, route oral; details: CSF and plasma
Rhesus monkey = test: Cardiotoxicity in rhesus monkey assessed as QT prolongation administered as bolus dose; format: toxicity, organism-based, Macaca mulatta; details: in vivo
In short: (§5)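 Anesthetized rhesus monkeys received an IV bolus followed by a 45 min IV infusion. QTc recorded throughout.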

[44] = Plasma concentration in iv dosed rhesus monkey after 45 mins; format: ADME, organism-based, Macaca mulatta; in short: as §5
Cynomolgus monkey = test: Cardiotoxicity in cynomolgus monkey assessed as QT prolongation at 30 mg/kg, po; format: toxicity, organism-based, Macaca fascicularis; design: dose 30 mg/kg, route oral; details: in vivo
In short: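 Cynomolgus monkeys (n = 3) given a single 30 mg/kg oral dose; QTc monitored.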

Canis familiaris [45] = test: Cardiotoxicity in dog assessed as QT prolongation at 300 mg/kg, po; format: toxicity, organism-based, Canis lupus familiaris; design: dose 300 mg/kg, route oral; details: in vivo
In short: (§6)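 Dogs dosed orally at 300 mg/kg in a 4 h study. QTc monitored throughout; plasma Cmax determined.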

[46] = Cmax in dog at 300 mg/kg, po; format: ADME, organism-based, Canis lupus familiaris; design: dose 300 mg/kg, route oral; details: in vivo; in short: as §6
Canis familiaris [47] = test: Cardiotoxicity in dog assessed as QT prolongation at 100 mg/kg, po BID for 28 days; format: toxicity, organism-based, Canis lupus familiaris; design: dose 100 mg/kg, route oral; details: in vivo, 672 h

T1 sequence (Q99705 whole entry): as the sequence (Q8MJ89 whole entry) above, with T14A, S33T, V36I, M60T counted along it

## C[C@H]1c2c([nH]c3ccc(C(F)(F)F)cc23)C[C@H]2CCN(CCC3(C(=O)O)CCOCC3)C[C@@H]21
[1]
  IC50: 0.009 µM
[2]
  IC50: > 5 µM

## C[C@H]1c2c([nH]c3ccc(C(F)(F)F)cc23)C[C@H]2CCN(CCC3(C(=O)O)CCCCC3)C[C@@H]21.Cl
Mus musculus [3]
  Activity: 33%

## CC(C)CC(N(C)C)C1(c2ccc(Cl)cc2)CCC1 (stereo not drawn)
Mus musculus [4]
  Activity: Active

## C[C@H]1c2c([nH]c3ccc(C(F)(F)F)cc23)C[C@H]2CCN(CCCC3CCOCC3)C[C@@H]21
[2]
  IC50: 0.03 µM

## C[C@H]1c2c([nH]c3ccc(C(F)(F)F)cc23)C[C@H]2CCN(CCC3(C(=O)O)CCCCC3)C[C@@H]21 [listing 1 of 2 here]
Mus musculus [4]
  Activity: Active
Mus musculus [5]
  Activity: Active
Mus musculus [6]
  Activity: Active
Mus musculus [7]
  Activity: inactive

## N=C(c1ccc(C(=O)Nc2ccc(Cl)cc2C(=O)Nc2ccc(Cl)cn2)cc1)N1CCCC(C(=O)O)C1 (stereo not drawn)
[8]
  Ki: > 10 µM

## C[C@H]1c2c([nH]c3ccc(C(F)(F)F)cc23)C[C@H]2CCN(CCCC3(C(=O)O)CCOCC3)C[C@@H]21
[1]
  IC50: 0.04 µM
[2]
  IC50: 0.3 µM

## C[C@H]1c2c([nH]c3ccc(C(F)(F)F)cc23)C[C@H]2CCN(CCC3(C(=O)O)CCCCC3)C[C@@H]21 [listing 2 of 2 here]
[1]
  IC50: 0.0006 µM
[2]
  IC50: > 5 µM
[9]
  Ki: 0.0006 µM
[10]
  IC50: 0.0012 µM
[11]
  IC50: 0.0006 µM
[12]
  IC50: 0.0008 µM
[13]
  IC50: 0.0008 µM
[14]
  IC50: > 10 µM
[15]
  Ki: > 2 µM
[16]
  Ki: > 2 µM
[17]
  Ki: 1.12 µM
[18]
  IC50: 1.14 µM
D(1A) dopamine receptor
  Ki: > 2 µM
D(2) dopamine receptor
  Ki: 3.16 µM
[19]
  Ki: > 2 µM
[20]
  Ki: > 2 µM
Mu-type opioid receptor
  Ki: > 2 µM
[21]
  Ki: > 2 µM
[22]
  Ki: > 2 µM
[23]
  Ki: > 2 µM
[24]
  Ki: > 2 µM
[25]
  clearance: 0.64 L/h/kg
[26]
  Vd: 3.6 L/kg
[27]
  clearance: 0.55 L/h/kg
[28]
  Vd: 3.8 L/kg
[29]
  clearance: 0.53 L/h/kg
[30]
  Vd: 2.2 L/kg
[31]
  clearance: 0.22 L/h/kg
[32]
  Vd: 2.3 L/kg
[33]
  MRT: 5.8 h
[34]
  MRT: 7.9 h
[35]
  MRT: 4.2 h
[36]
  MRT: 11 h
[37]
  bioavailability: 79%
[38]
  bioavailability: 70%
[39]
  bioavailability: 40%
[40]
  bioavailability: 29%
[41]
  blood plasma ratio: 0.79
[42]
  Kp: 0.4
[43]
  Kp: 0.21
Rhesus monkey
  Activity: Non-toxic
[44]
  concentration at 0.75 h: 6.5 µM
Cynomolgus monkey
  Activity: Non-toxic
Canis familiaris [45]
  Activity: Non-toxic
[46]
  Cmax: 33 µM
Canis familiaris [47]
  Activity: Non-toxic
